MT stabilize HCS: stabilizes microtubules in HeLa cells; hit rate 0.83% among 200,000; AID 2205; % tubulin-high responders, % at 10 µM; HeLa tubulin immunostaining HCS, 24 h; share of cells brighter than vehicle mean+2SD;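 active = plate Z-score above 3 for both tubulin-high and condensed-nucleus cell shares, with cell loss under 80%, at 10 µM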;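 note: anti alpha tubulin signal scored within the nucleus-defined area of each cell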
ABCG2 inh: blocks JC-1 efflux by human ABCG2 transporter; Q9UNQ0; IgMXP3 cells, flow cytometry; inhibition, % at 6.6 µM; hit rate 0.1% among 190,000;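 active = inhibition above 80%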;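 note: 0% = DMSO and 100% = nicardipine control wells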
Target sequence (Q9UNQ0 whole entry, looked up): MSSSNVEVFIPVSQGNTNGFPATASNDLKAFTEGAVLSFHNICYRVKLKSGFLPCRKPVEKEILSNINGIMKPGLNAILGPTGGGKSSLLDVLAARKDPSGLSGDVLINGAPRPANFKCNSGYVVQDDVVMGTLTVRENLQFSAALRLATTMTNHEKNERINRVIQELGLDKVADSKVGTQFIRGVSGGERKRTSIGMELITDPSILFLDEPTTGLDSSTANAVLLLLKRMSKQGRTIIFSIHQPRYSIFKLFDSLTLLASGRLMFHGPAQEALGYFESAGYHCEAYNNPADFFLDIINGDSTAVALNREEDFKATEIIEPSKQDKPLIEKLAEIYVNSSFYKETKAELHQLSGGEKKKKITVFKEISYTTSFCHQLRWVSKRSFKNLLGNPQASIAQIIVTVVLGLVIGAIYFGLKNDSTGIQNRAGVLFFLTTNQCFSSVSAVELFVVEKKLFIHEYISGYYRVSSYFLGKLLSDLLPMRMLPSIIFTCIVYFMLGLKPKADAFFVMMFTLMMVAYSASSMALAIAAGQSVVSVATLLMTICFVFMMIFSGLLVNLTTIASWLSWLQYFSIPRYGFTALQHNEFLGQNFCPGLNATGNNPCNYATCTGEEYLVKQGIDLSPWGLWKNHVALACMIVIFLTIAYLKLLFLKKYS
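Times: 10 min at 25 °C | Test system: Two drug-resistant human cell lines, ABCG2 and ABCB1 | Quantity: 3 million cells/mL final, two lines in 1:1 ratio | Signal: Flow cytometry, 530 nm JC-1 signal | Dosing: Compound at 6.6 µM | Controls: Nicardipine and DMSO wells | Reagent: JC-1 as fluorescent efflux pump substrate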
Arbovirus inh: blocks arbovirus infection; arbovirus infection cell-based antiviral screen; AID 1251; inhibition, % at 10 µM; hit rate 0.37% among 200,000; in the data active = inhibition above about 30%
Autophagy HCS: alters autophagy in cells. AID 463193. calls only at 10 µM (by protocol). MEF GFP-LC3 puncta imaging; test concentration mostly 10 µM. hit rate 0.98% among 190,000;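 active = percentage of spot-positive cells more than 3 SD above its plate mean, without a fluorescence outlier flag or 80% toxicity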;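 note: spot-positive cell cutoff set from DMSO-treated cells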
b-catenin transl: beta-catenin nuclear translocation modulation. HeLa beta-catenin nuclear translocation, immunofluorescence imaging. nuclear translocation activity, % at 5 µM. hit rate 0.3% among 190,000;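 active = nuclear translocation activity above 50% at 5 µM, with a well cell count of 50 or more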;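 note: per-cell ratio of nuclear to cytoplasmic median beta-catenin stain intensity; plate controls were DMSO negative control for no effect and GSK-3 inhibitor IX positive control for full effect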
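Test system: human HeLa cells, native beta-catenin. Compound dosing: 5 µM primary single dose, 0.1% DMSO, 0.02–20 µM confirmation series. Incubation: compound exposure 24 h at 37°C. Detection: beta-catenin immunostaining with DAPI counterstain, 20x imaging, 6 fields/well. Read-out basis: Nuclear/cytoplasmic beta-catenin signal ratio, % activation.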
ABCB1 block: human ABCB1 inhibition, ABCG2 as counter-screen. P08183. CCRF-Adr cells, JC-1 efflux, flow cytometry. inhibition, % at 6.6 µM. hit rate 0.067% among 190,000. AID 1326; in the data active = inhibition above about 40%;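 note: 0% = vehicle and 100% = reference inhibitor; higher value means more JC-1 retained so stronger ABCB1 efflux block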
Active calls of the source: *. Shown are actives, neighbours in structure and some others; about 2.1% of the full set was active somewhere.

COc1ccc(Cl)cc1NC(=S)NNC(=O)c1cccnc1 was read as MT stabilize HCS 2.4, ABCG2 inh 0.7, Arbovirus inh -7.1, Autophagy HCS active, b-catenin transl -0.9 and ABCB1 block -0.5.
COc1ccc(NC(=S)NCCC2=CCCCC2)cc1OC was read as MT stabilize HCS 1.4, ABCG2 inh 2.2, Arbovirus inh 0.3, Autophagy HCS inactive, b-catenin transl -2.0 and ABCB1 block 0.4.
For Cc1ccc(C(=O)c2cc([N+](=O)[O-])ccc2N2CCCCC2)cc1 the results were MT stabilize HCS 8.8, ABCG2 inh 4.5, Arbovirus inh -13.9, Autophagy HCS inactive, b-catenin transl 71.6* and ABCB1 block 1.1.
`O=C(Cn1cnc2ccccc21)c1ccc(Br)cc1` gave MT stabilize HCS 2.0, ABCG2 inh 1.8, Arbovirus inh 4.5, Autophagy HCS inactive, b-catenin transl -1.4 and ABCB1 block 0.2.
For O=C1C(c2cc(=O)c3ccccc3[nH]2)=C(O)c2ccccc21 the results were MT stabilize HCS 1.7, ABCG2 inh -9.6, Arbovirus inh 19.4, Autophagy HCS inactive, b-catenin transl -2.4 and ABCB1 block -1.3.
`O=C(c1ccc(Cl)cc1)c1cc([N+](=O)[O-])ccc1N1CCOCC1` gave MT stabilize HCS 9.8, ABCG2 inh 1.5, Arbovirus inh -27.6, Autophagy HCS active, b-catenin transl 47.6 and ABCB1 block 0.6.
Screening CC1(C(=O)OCC(=O)c2c[nH]c3ccccc23)CC1(Cl)Cl (stereo not given) returned MT stabilize HCS 1.9, ABCG2 inh 4.8, Arbovirus inh -11.8, Autophagy HCS inactive, b-catenin transl -1.9 and ABCB1 block 0.9.
`COc1ccc(/C=C(/NC(=O)c2ccccc2)C(=O)NC2CCS(=O)(=O)C2)cc1` (stereo not given) gave MT stabilize HCS 1.9, ABCG2 inh 2.2, Arbovirus inh 7.7, Autophagy HCS inactive and b-catenin transl 1.1.
For COc1ccc(Nc2nc(-c3c(C)nc4ncccn34)cs2)cc1 the results were MT stabilize HCS 14.3*, ABCG2 inh 5.2, Arbovirus inh -12.5, Autophagy HCS inactive, b-catenin transl 55.8* and ABCB1 block 1.1.
`CCOc1ccc(Cl)cc1S(=O)(=O)n1cnc2ccccc21` gave MT stabilize HCS 24.2*, ABCG2 inh 1.1, Arbovirus inh -4.8, Autophagy HCS inactive and ABCB1 block 0.2.
For CCOC(=O)Nc1ccc2c(c1)N(C(=O)OC)c1ccccc1CC2 the results were MT stabilize HCS 34.3*, ABCG2 inh 3.1, Arbovirus inh -16.7, Autophagy HCS inactive, b-catenin transl 15.8 and ABCB1 block 1.1.
For CCOC(=O)C1CCCN(C(=O)c2ccccc2[N+](=O)[O-])C1 (stereo not given) the results were MT stabilize HCS 2.1, ABCG2 inh 0.4, Arbovirus inh 8.6, Autophagy HCS inactive, b-catenin transl -0.8 and ABCB1 block 0.2.
Screening O=C(c1ccccc1)c1cc([N+](=O)[O-])ccc1N1CCOCC1 returned MT stabilize HCS 10.3, ABCG2 inh 19.5, Arbovirus inh -5.4, Autophagy HCS inactive, b-catenin transl 177.9* and ABCB1 block 1.5.
COc1cc(C2CC(=O)c3cnc(N4CCN(Cc5ccccc5)CC4)nc3C2)cc(OC)c1OC (stereo not given) was read as MT stabilize HCS 43.1*, ABCG2 inh 3.5, Arbovirus inh -15.5, Autophagy HCS inactive, b-catenin transl 83.1* and ABCB1 block 2.3.
Cc1ccccc1NC(=S)NCCO was read as MT stabilize HCS 3.1, ABCG2 inh 5.1, Arbovirus inh 13.1, Autophagy HCS active, b-catenin transl -0.8 and ABCB1 block 0.7.
`CCOC(=O)c1c(C)[nH]c(C(=O)N/N=C\c2ccccc2Cl)c1C` gave MT stabilize HCS 22.6*, ABCG2 inh 17.2, Arbovirus inh -16.9, Autophagy HCS active, b-catenin transl 48.8 and ABCB1 block 1.0.
Screening CCn1ncc(Cl)c1C(=O)Nc1ccncc1 returned MT stabilize HCS 2.9, ABCG2 inh -2.3, Arbovirus inh -0.8, Autophagy HCS inactive, b-catenin transl 5.7 and ABCB1 block -0.6.
CCN(CC)C(=O)c1sc(NC(=O)Cc2cccs2)c(C#N)c1C was read as MT stabilize HCS 1.9, ABCG2 inh -3.2, Arbovirus inh -1.1, Autophagy HCS inactive and ABCB1 block -2.8.
`CCN(CC)C(=O)N1c2ccccc2CC(N(CC)CC)c2ccccc21` (stereo not given) gave MT stabilize HCS 3.8, ABCG2 inh 9.8, Arbovirus inh -8.5, Autophagy HCS inactive, b-catenin transl -0.9 and ABCB1 block 1.4.
Screening CCc1ccc(C(=O)COC(=O)c2cnc(C)cn2)cc1 returned MT stabilize HCS 3.5, ABCG2 inh 3.3, Arbovirus inh 2.1, Autophagy HCS inactive, b-catenin transl -1.3 and ABCB1 block 0.4.
Screening COc1ccc(CCNC(=O)COC(=O)/C=C/c2ccc(OCC#N)c(OC)c2)cc1 returned MT stabilize HCS 2.3, ABCG2 inh 5.9, Arbovirus inh -7.4, Autophagy HCS inactive and ABCB1 block -1.4.
`Cn1cccc1CNCc1ccccc1Cl` gave MT stabilize HCS 2.2, ABCG2 inh 0.3, Arbovirus inh -3.4, Autophagy HCS inactive, b-catenin transl -1.3 and ABCB1 block 0.2.
For COc1cc(-c2nnc(-c3ccc(N4CCOCC4)cc3)o2)cc(OC)c1OC the results were MT stabilize HCS 2.6, ABCG2 inh 13.3, Arbovirus inh 47.7*, Autophagy HCS inactive, b-catenin transl 0.3 and ABCB1 block 3.7.
For COc1ccc(/C=C/C(=O)Nc2ccccc2C(F)(F)F)cc1OC the results were MT stabilize HCS 1.1, ABCG2 inh 3.2, Arbovirus inh 2.4, Autophagy HCS inactive, b-catenin transl -3.2 and ABCB1 block 0.4.
For CC(C)(C)c1c(Cl)c(O)c(-c2ccccc2)c(=O)n1-c1ccccc1 the results were MT stabilize HCS 1.5, ABCG2 inh 2.7, Arbovirus inh 84.4*, Autophagy HCS inactive, b-catenin transl -1.7 and ABCB1 block -0.6.
`COC(=O)C(CC(C)C)NC(=O)/C=C/c1ccccc1Cl` (stereo not given) gave MT stabilize HCS 3.5, ABCG2 inh 1.5, Arbovirus inh -12.5, Autophagy HCS inactive and ABCB1 block 0.0.
`CC1(C)CC(=O)C2=C(C1)N=c1s/c(=C/c3ccc(F)c(F)c3)c(=O)n1C2c1ccc(F)cc1` (stereo not given) gave MT stabilize HCS 5.4, ABCG2 inh 1.4, Arbovirus inh -13.6, Autophagy HCS active, b-catenin transl 1.8 and ABCB1 block 0.9.
